Source: ChEMBL document CHEMBL4359929, “Piperidine and piperazine inhibitors of fatty acid amide hydrolase targeting excitotoxic pathology” (Bioorg Med Chem, 2019)
Calls of active or inactive are those of the source. The rule behind the calls is not given here.

Columns and labels:
[1] = molecular target: T1, Fatty-acid amide hydrolase 1 (Homo sapiens) (UniProt O00519); experiment: Inhibition of human recombinant MBP-tagged FAAH expressed in Escherichia coli cells at 1 uM using AAMCA as substrate incubated for 15 mins followed by substrate addition and measured after every 20 mins for 4 hrs by fluorescence based assay relative to control
T1 sequence (whole entry): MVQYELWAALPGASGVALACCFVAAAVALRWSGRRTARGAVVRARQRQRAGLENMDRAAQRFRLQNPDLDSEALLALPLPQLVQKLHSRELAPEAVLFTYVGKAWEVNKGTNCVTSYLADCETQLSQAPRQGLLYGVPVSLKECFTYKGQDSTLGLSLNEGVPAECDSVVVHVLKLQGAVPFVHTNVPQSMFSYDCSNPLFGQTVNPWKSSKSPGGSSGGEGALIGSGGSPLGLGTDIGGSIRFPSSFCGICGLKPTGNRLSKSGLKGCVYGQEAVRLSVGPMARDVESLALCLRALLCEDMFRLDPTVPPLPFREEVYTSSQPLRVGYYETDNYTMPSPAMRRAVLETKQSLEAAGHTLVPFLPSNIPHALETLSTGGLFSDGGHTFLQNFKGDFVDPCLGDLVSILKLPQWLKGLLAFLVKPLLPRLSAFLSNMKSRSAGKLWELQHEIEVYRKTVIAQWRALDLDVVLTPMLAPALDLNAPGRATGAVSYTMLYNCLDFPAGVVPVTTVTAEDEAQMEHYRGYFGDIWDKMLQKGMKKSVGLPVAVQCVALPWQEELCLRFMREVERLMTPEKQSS
In short: (§1)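 Fluorescent FAAH assay with arachidonoyl 7-amino-4-methylcoumarin amide as substrate; compound tested at a single concentration of 1 µM; percent inhibition reported.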

[2] = Selectivity ratio of IC50 for human full length ABHD6 expressed in Escherichia coli cells to IC50 for rat recombinant His/GST-tagged FAAH expressed in Escherichia coli cells by fluorescence based assay
[3] = molecular target: Cannabinoid receptor 1 (Rattus norvegicus) (UniProt P20272); experiment: Displacement of [3H]CP55940 from CB1 receptor in rat brain by competition-equilibrium binding analysis
Target sequence in this assay (P20272 whole entry, looked up): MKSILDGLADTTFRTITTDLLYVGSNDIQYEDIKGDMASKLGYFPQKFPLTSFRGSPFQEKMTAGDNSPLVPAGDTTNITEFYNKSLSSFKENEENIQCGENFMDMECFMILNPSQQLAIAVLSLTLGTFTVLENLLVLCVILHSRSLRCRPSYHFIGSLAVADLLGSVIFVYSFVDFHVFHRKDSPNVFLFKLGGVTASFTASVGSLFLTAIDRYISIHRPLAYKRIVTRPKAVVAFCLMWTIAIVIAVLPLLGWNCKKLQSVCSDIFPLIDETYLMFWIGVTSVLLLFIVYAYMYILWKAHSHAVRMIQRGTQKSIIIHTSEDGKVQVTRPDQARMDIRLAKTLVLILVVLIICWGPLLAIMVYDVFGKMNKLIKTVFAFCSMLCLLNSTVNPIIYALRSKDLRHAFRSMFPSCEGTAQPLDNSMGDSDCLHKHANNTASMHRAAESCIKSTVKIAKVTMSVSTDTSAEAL

[4] = molecular target: Cannabinoid receptor 2 (Mus musculus) (UniProt P47936); experiment: Displacement of [3H]CP55940 from mouse CB2 receptor expressed in HEK293 cells by competition-equilibrium binding analysis; format: cell-based
In short: (§2)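 HEK293 cell membranes expressing mouse or human CB2; competition-equilibrium binding against [3H]CP-55,940.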

Homo sapiens [5] = species: Homo sapiens; experiment: Selectivity ratio of IC50 for human recombinant His-tagged MGL expressed in Escherichia coli BL21 DE3 cells to IC50 for human recombinant MBP-tagged FAAH expressed in Escherichia coli cells by fluorescence based assay
Monoglyceride lipase = molecular target: T2, Monoglyceride lipase (Homo sapiens, UniProt Q99685); experiment: Inhibition of human recombinant His-tagged MGL expressed in Escherichia coli BL21 DE3 cells using AHMMCE as substrate preincubated with enzyme for 15 mins followed by substrate addition and measured after every 15 mins for 3 hrs by fluorescence based assay
T2 sequence (Q99685 whole entry): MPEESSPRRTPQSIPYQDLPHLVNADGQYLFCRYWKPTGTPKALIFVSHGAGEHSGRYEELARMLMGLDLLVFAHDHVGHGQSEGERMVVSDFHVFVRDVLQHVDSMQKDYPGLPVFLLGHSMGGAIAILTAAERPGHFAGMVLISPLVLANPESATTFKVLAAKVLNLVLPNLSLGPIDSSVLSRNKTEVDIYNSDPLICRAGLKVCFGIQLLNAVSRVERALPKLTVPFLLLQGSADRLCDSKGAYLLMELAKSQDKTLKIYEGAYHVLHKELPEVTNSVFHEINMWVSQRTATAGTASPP
In short: (§3)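 Fluorescent enzyme assay in throughput format. Human recombinant FAAH or purified rat FAAH used arachidonoyl 7-amino-4-methylcoumarin amide as substrate; human recombinant MGL was run by a similar fluorometric procedure.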

Homo sapiens [6] = species: Homo sapiens; experiment: Selectivity ratio of IC50 for human full length ABHD6 expressed in Escherichia coli cells to IC50 for human recombinant MBP-tagged FAAH expressed in Escherichia coli cells by fluorescence based assay
[7] = Selectivity ratio of IC50 for human recombinant His-tagged MGL expressed in Escherichia coli BL21 DE3 cells to IC50 for rat recombinant His/GST-tagged FAAH expressed in Escherichia coli cells by fluorescence based assay
[8] = molecular target: T3, Fatty-acid amide hydrolase 1 (Rattus norvegicus) (UniProt P97612); experiment: Inhibition of rat recombinant His/GST-tagged FAAH expressed in Escherichia coli cells at 1 uM using AAMCA as substrate incubated for 15 mins followed by substrate addition and measured after every 20 mins for 4 hrs by fluorescence based assay relative to control; in short: as §1
T3 sequence (whole entry): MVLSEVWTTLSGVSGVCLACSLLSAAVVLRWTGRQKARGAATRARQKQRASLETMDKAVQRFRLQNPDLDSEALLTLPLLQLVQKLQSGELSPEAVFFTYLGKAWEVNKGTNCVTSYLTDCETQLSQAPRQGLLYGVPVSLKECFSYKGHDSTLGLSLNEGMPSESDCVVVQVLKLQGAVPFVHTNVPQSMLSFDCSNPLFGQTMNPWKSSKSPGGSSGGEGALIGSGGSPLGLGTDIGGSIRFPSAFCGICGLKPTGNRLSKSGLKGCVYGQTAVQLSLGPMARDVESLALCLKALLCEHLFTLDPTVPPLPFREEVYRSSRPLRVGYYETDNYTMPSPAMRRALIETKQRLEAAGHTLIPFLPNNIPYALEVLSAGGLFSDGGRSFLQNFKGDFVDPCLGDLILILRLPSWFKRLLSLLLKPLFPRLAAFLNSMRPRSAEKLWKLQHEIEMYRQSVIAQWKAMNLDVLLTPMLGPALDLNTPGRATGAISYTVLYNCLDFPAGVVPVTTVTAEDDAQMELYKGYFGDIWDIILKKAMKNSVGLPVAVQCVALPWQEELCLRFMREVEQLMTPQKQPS

[9] = molecular target: Cannabinoid receptor 2 (Homo sapiens) (UniProt P34972); experiment: Displacement of [3H]CP55940 from human CB2 receptor expressed in HEK293 cells by competition-equilibrium binding analysis; format: cell-based; in short: as §2
[10] = molecular target: Cannabinoid receptor 1 (Rattus norvegicus) (UniProt P20272); experiment: Displacement of [3H]CP55940 from CB1 receptor in rat brain by competition-equilibrium binding analysis; format: tissue-based
In short: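 Rat brain membranes as CB1 source; competition-equilibrium binding against [3H]CP-55,940.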
Target sequence in this assay (P20272 whole entry): as the sequence (P20272 whole entry, looked up) above

[11] = Stability in human plasma assessed as half life; format: ADME, cell-free
In short: (§4)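 Stability assessed as half-life in human, rat and mouse plasma and gastric fluid, and in human, rat and mouse liver microsomal preparations.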

[12] = Stability in human liver microsomes assessed as half life; format: ADME, Microsome; in short: as §4
[13] = Stability in mouse gastric fluid assessed as half life; format: ADME, tissue-based, Gastric juice; in short: as §4
[14] = Stability in mouse liver microsomes assessed as half life; format: ADME, Microsome; in short: as §4
[15] = Drug concentration in brain (unknown origin) at 2 mg/kg, iv measured after 15 mins; format: ADME, organism-based; conditions: read-out: Ct
In short: (§5)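 Cassette pharmacokinetics: compounds given together at 2 mg/kg iv; brain and plasma levels (µg/mL) measured at 15 min.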

[16] = Stability in rat gastric fluid assessed as half life; format: ADME, tissue-based, Gastric juice; in short: as §4
[17] = Stability in human gastric fluid assessed as half life; format: ADME, tissue-based, Gastric juice; in short: as §4
[18] = molecular target: T4, Fatty-acid amide hydrolase 1 (Rattus norvegicus, UniProt P97612); experiment: Inhibition of rat recombinant His/GST-tagged FAAH expressed in Escherichia coli cells using AAMCA as substrate incubated for 15 mins followed by substrate addition and measured after every 20 mins for 4 hrs by fluorescence based assay; in short: as §3
T4 sequence (P97612 whole entry): T3 sequence (whole entry)

[19] = Drug concentration in plasma (unknown origin) at 2 mg/kg, iv measured after 15 mins; format: ADME, organism-based; in short: as §5
[20] = molecular target: T5, Fatty-acid amide hydrolase 1 (Homo sapiens, UniProt O00519); experiment: Inhibition of human recombinant MBP-tagged FAAH expressed in Escherichia coli cells using AAMCA as substrate incubated for 15 mins followed by substrate addition and measured after every 20 mins for 4 hrs by fluorescence based assay; in short: as §3
T5 sequence (O00519 whole entry): T1 sequence (whole entry)

[21] = Stability in rat liver microsomes assessed as half life; format: ADME, Microsome; in short: as §4
[22] = Stability in rat plasma assessed as half life; format: ADME, cell-free; in short: as §4
[23] = Stability in mouse plasma assessed as half life; format: ADME, cell-free; in short: as §4

Cannabinoid receptor 2 (Mus musculus), sequence (P47936 whole entry): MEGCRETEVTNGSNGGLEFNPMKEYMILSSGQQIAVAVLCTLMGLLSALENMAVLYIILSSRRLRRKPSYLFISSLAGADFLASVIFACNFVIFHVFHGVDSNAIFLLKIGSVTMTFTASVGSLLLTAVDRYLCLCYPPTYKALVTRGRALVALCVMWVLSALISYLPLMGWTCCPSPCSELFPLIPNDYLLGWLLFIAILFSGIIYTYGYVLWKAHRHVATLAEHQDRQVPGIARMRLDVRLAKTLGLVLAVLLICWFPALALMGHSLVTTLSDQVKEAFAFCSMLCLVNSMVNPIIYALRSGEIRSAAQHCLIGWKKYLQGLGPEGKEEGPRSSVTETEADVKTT
Cannabinoid receptor 2 (Homo sapiens), sequence (P34972 whole entry): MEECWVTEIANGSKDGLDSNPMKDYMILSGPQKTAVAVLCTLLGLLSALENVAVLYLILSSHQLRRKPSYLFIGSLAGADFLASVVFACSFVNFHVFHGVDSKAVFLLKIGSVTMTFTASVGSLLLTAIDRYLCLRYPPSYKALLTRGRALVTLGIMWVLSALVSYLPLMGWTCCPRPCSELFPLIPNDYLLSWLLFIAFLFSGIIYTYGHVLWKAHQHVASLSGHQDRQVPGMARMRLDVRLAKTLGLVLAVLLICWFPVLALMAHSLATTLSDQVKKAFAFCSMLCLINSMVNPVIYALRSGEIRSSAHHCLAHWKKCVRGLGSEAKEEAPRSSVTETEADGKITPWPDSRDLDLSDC

Compound	inhibition [1]	Ratio IC50 [2]	Activity [3]	Activity [4]	Ratio IC50 (Homo sapiens [5])	IC50 (Monoglyceride lipase) [nM]	Ratio IC50 (Homo sapiens [6])	Ratio IC50 [7]	inhibition [8]	Activity [9]	Activity [10]	half-life [11] [min]	half-life [12] [min]	half-life [13] [min]	half-life [14] [min]	half-life [16] [min]	half-life [17] [min]	IC50 [18] [nM]	IC50 [20] [nM]	half-life [21] [min]	also measured
O=C(Oc1cccc(N2CCS(=O)(=O)CC2)c1)N1CCC2(CC1)COC2	inactive	> 1000	inactive	inactive	> 1000	> 1000	> 1000	> 1000	inactive	inactive	inactive	–	–	–	–	–	–	–	–	–	–
O=C(Oc1cccc(N2CCOCC2)c1)N1CCC(c2ccc(F)cc2)CC1	–	> 1000	inactive	inactive	> 1000	> 1000	> 1000	> 1000	–	inactive	inactive	> 60	15 to 25	> 60	15 to 25	> 60	> 60	2.93	16.3	15 to 25	concentration at 0.25 h [15]: 508 ng/mL; concentration at 0.25 h [19]: 506 ng/mL; half-life [22]: > 60 min; half-life [23]: > 60 min
O=C(Oc1cccc(N2CCS(=O)(=O)CC2)c1)N1CCC(c2ccc(F)cc2)CC1	–	> 1000	inactive	inactive	> 1000	> 1000	> 1000	> 1000	–	inactive	inactive	> 60	15 to 25	> 60	15 to 25	> 60	> 60	2.3	10	15 to 25	concentration at 0.25 h [15]: 1230 ng/mL; concentration at 0.25 h [19]: 474 ng/mL; half-life [22]: > 60 min; half-life [23]: > 60 min
C[C@@H]1CN(C(=O)Oc2cccc(N3CCS(=O)(=O)CC3)c2)[C@@H](C)CN1c1ccc(F)cc1	–	–	inactive	inactive	–	–	–	–	35%	inactive	inactive	–	–	–	–	–	–	–	–	–	–
COc1ccc(N2CCN(C(=O)Oc3cccc(N4CCS(=O)(=O)CC4)c3)[C@@H](C(C)C)C2)cc1	inactive	–	inactive	inactive	–	–	–	–	inactive	inactive	inactive	–	–	–	–	–	–	–	–	–	–
O=C(Oc1cccc(N2CCS(=O)(=O)CC2)c1)N1CCN(c2ccnnc2)CC1	inactive	> 1000	inactive	inactive	> 1000	> 1000	> 1000	> 1000	inactive	inactive	inactive	–	–	–	–	–	–	–	–	–	–
C[C@H]1CN(c2ccccc2)CCN1C(=O)Oc1cccc(N2CCS(=O)(=O)CC2)c1	inactive	–	inactive	inactive	–	–	–	–	inactive	inactive	inactive	–	–	–	–	–	–	–	–	–	–
O=C(Oc1cccc(N2CCS(=O)(=O)CC2)c1)N1CCC(c2ccc(OCCF)cc2)CC1	–	> 1000	inactive	inactive	> 1000	> 1000	> 1000	> 1000	–	inactive	inactive	> 60	15 to 25	> 60	15 to 25	> 60	> 60	5.5	21.2	15 to 25	concentration at 0.25 h [15]: 909 ng/mL; concentration at 0.25 h [19]: 388 ng/mL; half-life [22]: > 60 min; half-life [23]: > 60 min
O=C(Oc1cccc(N2CCS(=O)(=O)CC2)c1)N1C[C@@H]2C[C@H]1CN2c1ccc(F)cc1	67%	> 1000	inactive	inactive	> 1000	> 1000	> 1000	> 1000	–	inactive	inactive	–	–	–	–	–	–	341	–	–	–
O=C(Oc1cccc(N2CCS(=O)(=O)CC2)c1)N1CCN(c2ccc(F)cc2)CC12CC2	–	–	inactive	inactive	–	–	–	–	54%	inactive	inactive	–	–	–	–	–	–	–	–	–	–
N#Cc1ccc(C2CCN(C(=O)Oc3cccc(N4CCS(=O)(=O)CC4)c3)CC2)cc1	–	> 1000	inactive	inactive	> 1000	> 1000	> 1000	> 1000	–	inactive	inactive	> 60	15 to 25	> 60	15 to 25	> 60	> 60	9.9	22.7	15 to 25	half-life [22]: > 60 min; half-life [23]: > 60 min
